Target: Cannabinoid receptor 1 (Rattus norvegicus, UniProt P20272)
Assay: Displacement of [3H]SR141716 from CB1 receptor in rat cerebellum homogenate
Type: tissue-based
How it was run: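 Competition binding against [3H]SR141716 in rat cerebellum homogenates. Each concentration was run in triplicate, and each experiment was repeated three times. Data were fitted by non-linear regression, and values are mean ± SEM of three experiments.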

Cannabinoid receptor 1, sequence (P20272 whole entry): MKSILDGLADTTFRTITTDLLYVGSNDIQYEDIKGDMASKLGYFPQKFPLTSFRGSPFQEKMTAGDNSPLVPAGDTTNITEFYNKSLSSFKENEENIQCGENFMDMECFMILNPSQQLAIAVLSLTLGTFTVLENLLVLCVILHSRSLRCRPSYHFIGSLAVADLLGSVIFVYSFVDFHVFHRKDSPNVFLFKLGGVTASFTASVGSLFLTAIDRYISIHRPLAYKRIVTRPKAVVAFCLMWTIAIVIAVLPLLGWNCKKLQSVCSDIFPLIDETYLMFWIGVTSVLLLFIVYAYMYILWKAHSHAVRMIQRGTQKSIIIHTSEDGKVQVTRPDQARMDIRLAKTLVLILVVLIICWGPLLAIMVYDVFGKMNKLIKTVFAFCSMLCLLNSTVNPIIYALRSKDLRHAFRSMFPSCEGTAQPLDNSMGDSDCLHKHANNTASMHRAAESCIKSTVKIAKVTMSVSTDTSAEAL

Row | SMILES | Ki [nM]
1 | O=C(NN1CCCCC1)c1nnn(-c2ccc(Cl)cc2Cl)c1-c1ccc(Cl)cc1 | 590
2 | O=C(Oc1ccccc1)c1nnn(-c2ccc(Cl)cc2Cl)c1-c1ccc(Cl)cc1 | 11
3 | O=C(OCc1ccccc1)c1nnn(-c2ccc(Cl)cc2Cl)c1-c1ccc(Cl)cc1 | 97
4 | COC(=O)c1nnn(-c2ccc(Cl)cc2)c1-c1ccc(Cl)cc1 | 4400
5 | CCCOC(=O)c1nnn(-c2ccc(Cl)cc2Cl)c1-c1ccc(Cl)cc1 | 4.6
6 | Clc1ccc(-c2cnnn2-c2ccc(Cl)cc2)cc1 | 6900
7 | Clc1ccc(-c2cnnn2-c2ccc(Cl)cc2Cl)cc1 | 1420
8 | O=C(OC1CCCCC1)c1nnn(-c2ccc(Cl)cc2Cl)c1-c1ccc(Cl)cc1 | 240
9 | CCOC(=O)c1nnn(-c2ccc(Cl)cc2Cl)c1-c1ccc(Cl)cc1 | 180
10 | COC(=O)c1nnn(-c2ccc(Cl)cc2Cl)c1-c1ccc(Cl)cc1 | 66
